In ChEMBL document CHEMBL1144766, “Discovery of quinolinediones exhibiting a heat shock response and angiogenesis inhibition” (J Med Chem, 2008):
Calls of active or inactive are those of the source. No cut-off for these calls is given here.

Assays:
NCI60 = assay: (§1) Cytotoxicity against human NCI60 cells; type: functional
[1] = as §1; type: functional; conditions: for TGI: read-out: Log TGI (converted)
[2] = target: Heat shock protein HSP 90-beta (Homo sapiens) (UniProt P08238); assay: Binding affinity to N-terminal ATP binding site of Hsp90 at 100 uM after 30 mins
Heat shock protein HSP 90-beta (Homo sapiens), sequence (P08238 whole entry): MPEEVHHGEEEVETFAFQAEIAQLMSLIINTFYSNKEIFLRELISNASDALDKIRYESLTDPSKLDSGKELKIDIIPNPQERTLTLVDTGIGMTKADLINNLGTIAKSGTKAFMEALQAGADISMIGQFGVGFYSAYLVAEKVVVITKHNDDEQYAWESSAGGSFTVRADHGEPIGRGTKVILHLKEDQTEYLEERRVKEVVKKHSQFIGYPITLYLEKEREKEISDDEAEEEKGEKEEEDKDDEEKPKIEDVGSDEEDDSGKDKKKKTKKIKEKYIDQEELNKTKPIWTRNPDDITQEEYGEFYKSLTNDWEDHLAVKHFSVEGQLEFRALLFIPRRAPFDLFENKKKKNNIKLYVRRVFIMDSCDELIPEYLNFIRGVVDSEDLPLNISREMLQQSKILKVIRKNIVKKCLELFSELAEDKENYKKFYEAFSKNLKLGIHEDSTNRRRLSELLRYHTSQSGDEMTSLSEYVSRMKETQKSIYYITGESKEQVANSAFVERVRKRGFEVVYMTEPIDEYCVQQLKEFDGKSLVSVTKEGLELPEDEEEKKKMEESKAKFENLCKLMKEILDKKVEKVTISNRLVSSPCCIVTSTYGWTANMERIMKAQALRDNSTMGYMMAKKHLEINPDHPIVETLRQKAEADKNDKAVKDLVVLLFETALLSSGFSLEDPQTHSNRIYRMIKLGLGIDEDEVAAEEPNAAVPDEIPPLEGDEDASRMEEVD
In short: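 Compounds were made up in DMSO at 35 mM (stock) just before use and added to whole cell lysates at 100 µM final. Lysates were held on ice for 30 min, then incubated with geldanamycin-derivatized agarose beads at 4 °C with rocking for 60 min. Beads were washed, and eluted proteins were run on gels and blotted for Hsp90. Loss of the Hsp90 band indicated competition.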

MCF7 = assay: Growth inhibition of human MCF7 cells after 48 hrs by sulforhodamine B assay; type: functional
In short: (§2)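 Sulforhodamine B assay. Cells were seeded and incubated 24 h, then exposed to serial compound dilutions for 48 h. Plates were fixed with trichloroacetic acid, stained with SRB and read for optical density. GI50 was calculated from the OD data as the concentration giving 50% reduction in net protein increase. HUVEC were grown in EGM-2.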

HUVEC [3] = assay: Antiangiogenic activity in HUVEC assessed as cord length at 1.0 ug/ml after 24 hrs relative to control; type: functional, cell-based; conditions: Homo sapiens
In short: (§3)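 HUVEC grown in EGM-2. Matrigel was gelled in wells (15 min room temperature, then 30 min at 37 °C) and seeded with HUVEC at 2 × 10⁵ cells/mL. Compound was added in culture medium. After 24 h, cords and junctions were imaged by inverted microscope and digital camera. Cord length and junction number were measured relative to untreated controls.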

HUVEC [4] = assay: Effect on HUVEC growth at 0.1 ug/ml relative to control; type: functional, Homo sapiens
HUVEC [5] = assay: Antiangiogenic activity in HUVEC assessed as number of junctions at 1.0 ug/ml after 24 hrs relative to control; type: functional, Homo sapiens; in short: as §3
HUVEC [6] = assay: Effect on HUVEC growth at 1.0 ug/ml relative to control; type: functional, Homo sapiens
HUVEC [7] = assay: Antiangiogenic activity in HUVEC assessed as number of junctions at 0.001 ug/ml after 24 hrs relative to control; type: functional, cell-based; conditions: Homo sapiens; in short: as §3
HUVEC [8] = assay: Effect on HUVEC growth at 10 ug/ml relative to control; type: functional, Homo sapiens
HUVEC [9] = assay: Effect on HUVEC growth at 0.001 ug/ml relative to control; type: functional, Homo sapiens
HUVEC [10] = assay: Antiangiogenic activity in HUVEC assessed as number of junctions at 0.1 ug/ml after 24 hrs relative to control; type: functional, Homo sapiens; in short: as §3
NCI-H460 = assay: Growth inhibition of human NCI-H460 cells after 48 hrs by sulforhodamine B assay; type: functional; in short: as §2
HUVEC [11] = assay: Antiangiogenic activity in HUVEC assessed as cord length at 0.001 ug/ml after 24 hrs relative to control; type: functional, cell-based; conditions: Homo sapiens; in short: as §3
HUVEC [12] = assay: Growth inhibition of HUVEC after 48 hrs by sulforhodamine B assay; type: cell-based; conditions: human; in short: as §2
HUVEC [13] = assay: Antiangiogenic activity in HUVEC assessed as cord length at 0.1 ug/ml after 24 hrs relative to control; type: functional, cell-based; conditions: Homo sapiens; in short: as §3
HUVEC [14] = assay: Antiangiogenic activity in HUVEC assessed as cord length at 0.01 ug/ml after 24 hrs relative to control; type: functional, cell-based; conditions: Homo sapiens; in short: as §3
HUVEC [15] = assay: Effect on HUVEC growth at 0.01 ug/ml relative to control; type: functional, Homo sapiens
HUVEC [16] = assay: Antiangiogenic activity in HUVEC assessed as number of junctions at 0.01 ug/ml after 24 hrs relative to control; type: functional; in short: as §3
HUVEC [17] = assay: Antiangiogenic activity in HUVEC assessed as cord length at 10 ug/ml after 24 hrs relative to control; type: functional, Homo sapiens; in short: as §3

| SMILES | GI50 [1] [µM] | Activity [2] | LC50 [1] [µM] | TGI [1] [µM] | other results |
| --- | --- | --- | --- | --- | --- |
| COc1cc(CNC2=CC(=O)c3ccc(-c4ccccc4)nc3C2=O)cc(OC)c1OC | 57.5 | inactive | – | – | Activity (NCI60): inactive |
| Cc1ccc2c(n1)C(=O)C=C(N1CC1)C2=O | 0.513 | inactive | 7.94 | 2.04 | – |
| Cc1cc2c(nc1-c1ccccc1)C(=O)C=C(N1CC1)C2=O | – | inactive | – | – | – |
| COc1cc(CNC2=CC(=O)c3nc(-c4ccccc4)ccc3C2=O)cc(OC)c1OC | 2.34 | inactive | 66.1 | 15.5 | – |
| O=C1C(N2CCCC2)=CC(=O)c2nc(-c3ccccc3)ccc21 | 44.7 | inactive | – | – | Activity (NCI60): inactive |
| O=C1C(N2CC2)=CC(=O)c2nc(-c3ccccc3)ccc21 | 0.0275 | inactive | 2.04 | 0.324 | – |
| COCCCNC1=CC(=O)c2nc(-c3ccccc3)ccc2C1=O | 3.55 | inactive | 66.1 | 19.1 | – |
| COc1cc2c(nc1C)C(=O)C(N1CC1)=CC2=O | 0.275 | inactive | 4.37 | 0.832 | – |
| O=C1C(N2CC2)=CC(=O)c2nc(-c3ccc(-c4ccccc4)cc3)ccc21 | 7.94 | inactive | 64.6 | 26.9 | – |
| COc1cc(-c2ccc3c(n2)C(=O)C=C(N2CC2)C3=O)cc(OC)c1OC | 0.589 | inactive | 5.5 | 1.78 | – |
| O=C1C=C(N2CC2)C(=O)c2nc(-c3ccccc3)ccc21 | 0.0851 | inactive | 17.8 | 3.31 | – |
| O=C1C(NCc2ccccc2)=CC(=O)c2nc(-c3ccccc3)ccc21 | 1.7 | inactive | 66.1 | 15.5 | – |
| COC1=CC(=O)c2nc(-c3cc(OC)c(OC)c(OC)c3)ccc2C1=O | – | inactive | – | – | Activity (MCF7): 0.24 µg/mL; Activity (HUVEC [3]): inactive; Activity (HUVEC [4]): 90%; Activity (HUVEC [5]): 50%; Activity (HUVEC [6]): 2%; Activity (HUVEC [7]): inactive; Activity (HUVEC [8]): 23%; Activity (HUVEC [9]): 106%; Activity (HUVEC [10]): 50%; Activity (NCI-H460): 1.9 µg/mL; Activity (HUVEC [11]): inactive; Activity (HUVEC [12]): 0.28 µg/mL; Activity (HUVEC [13]): inactive; Activity (HUVEC [14]): inactive; Activity (HUVEC [15]): 117%; Activity (HUVEC [16]; Homo sapiens): inactive |
| COCCCNC1=CC(=O)c2ccc(-c3ccccc3)nc2C1=O | 5.5 | inactive | 70.8 | 28.8 | – |
| O=C1C=C(NCc2ccccc2)C(=O)c2nc(-c3ccccc3)ccc21 | 33.1 | inactive | – | – | Activity (NCI60): inactive |
| COc1cc(-c2ccc3c(n2)C(=O)C=C(NCc2ccccc2)C3=O)cc(OC)c1OC | – | inactive | – | – | Activity (MCF7): 0.52 µg/mL; Activity (HUVEC [3]): inactive; Activity (NCI60): inactive; Activity (HUVEC [17]): 75%; Activity (HUVEC [4]): 64%; Activity (HUVEC [5]; Homo sapiens): inactive; Activity (HUVEC [6]): 64%; Activity (HUVEC [7]): inactive; Activity (HUVEC [8]): 13%; Activity (HUVEC [9]): 104%; Activity (HUVEC [10]; Homo sapiens): inactive; Activity (NCI-H460): 0.65 µg/mL; Activity (HUVEC [11]): inactive; Activity (HUVEC [12]): 1.9 µg/mL; Activity (HUVEC [13]): inactive; Activity (HUVEC [14]): inactive; Activity (HUVEC [15]): 92%; Activity (HUVEC [16]; Homo sapiens): inactive |
| C=CCNC1=CC(=O)c2nc(-c3ccccc3)ccc2C1=O | 1.91 | inactive | 43.7 | 14.1 | – |
| COc1cc2c(nc1-c1ccccc1)C(=O)C(N1CC1)=CC2=O | 0.525 | inactive | 4.9 | 1.66 | – |
| COc1cc(-c2ccc3c(n2)C(=O)C(NCc2ccccc2)=CC3=O)cc(OC)c1OC | 2.69 | inactive | – | 63.1 | Activity (MCF7): 0.35 µg/mL; Activity (HUVEC [3]): inactive; Activity (NCI60): inactive; Activity (HUVEC [17]): 75%; Activity (HUVEC [4]): 91%; Activity (HUVEC [5]): 50%; Activity (HUVEC [6]): 64%; Activity (HUVEC [7]): inactive; Activity (HUVEC [8]): 14%; Activity (HUVEC [9]): 102%; Activity (HUVEC [10]): 50%; Activity (NCI-H460): 0.43 µg/mL; Activity (HUVEC [11]): inactive; Activity (HUVEC [12]): 1.9 µg/mL; Activity (HUVEC [13]): inactive; Activity (HUVEC [14]): inactive; Activity (HUVEC [15]): 118%; Activity (HUVEC [16]): 50% |
